Experimental data as given in ChEMBL document CHEMBL4828712, “Design of gp120 HIV-1 entry inhibitors by scaffold hopping via isosteric replacements” (Eur J Med Chem, 2021).
Active and inactive are the calls of the source. The calls are words filed in the database; no cut-off is given here.

What was measured:
[1] = Inhibition of gp120 in HIV-1 NL4-3 HXB-2-Luc pseudotyped virus infected in human TZM-bl cells assessed as reduction in viral infection pretreated for 30 mins before viral infection and measured after 3 days by luciferase based single cycle infection assay; assay type: cell-based, HIV-1 M:B_HXB2R; conditions: Human immunodeficiency virus 1, NL4-3, TZM-bl
Procedure, shortened: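 Single-cycle infection of TZM-bl cells with the HIV-1 NL4-3-HXB2-Luc pseudotyped virus bearing Env of lab-adapted HIV-1 HXB-2 (CXCR4-tropic), with luciferase read-out.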

[2] = (§1) Cytotoxicity against human TZM-bl cells assessed as reduction in cell viability incubated for 3 days by XTT assay; assay type: cell-based; conditions: TZM-bl cells, time 3 day
TZM = test: as §1; assay type: cell-based; conditions: tzm, 72 h, time 3 day
[3] = Inhibition of glycoprotein in VSV-G pseudotyped MLV virus infected in human U87/CD4/CCR5 cells assessed as inhibition of viral infection pretreated for 30 mins before viral infection and measured after 3 days by luciferase based single cycle infection assay; assay type: cell-based; conditions: Murine leukemia virus
Procedure, shortened: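 Specificity counter-screen in which U87-CD4-CCR5 cells are infected with the luciferase-reporter control pseudovirus MLV-GP/VSV-G/Luc; IC50 is derived from inhibition of infection.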

[4] = biological target: Human immunodeficiency virus type 1 reverse transcriptase (Human immunodeficiency virus 1, UniProt Q72547); test: Inhibition of recombinant HIV1 reverse transcriptase by colorimetric assay
[5] = Cytotoxicity against human U87/CD4/CCR5 cells assessed as reduction in cell viability incubated for 3 days by XTT assay; assay type: cell-based; conditions: time 3 day; for CC50 at 72 h: U87/CD4/CCR5 cells
Procedure, shortened: (§2)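 Viability read by the colorimetric XTT method in the stated cell line, run alongside the antiviral assays on the same cells; CC50 calculated from the viability data; values reported as mean ± standard deviation.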

[6] = Cytotoxicity against CD4-negative dog Cf2Th-CCR5 cells assessed as reduction in cell viability incubated for 3 days by XTT assay; assay type: cell-based, Canis lupus familiaris; conditions: time 3 day; for CC50: cf2th-ccr5, 72 h; procedure, shortened: as §2
[7] = biological target: Envelope glycoprotein gp160 (Human immunodeficiency virus 1) (UniProt Q6QLK5); test: Inhibition of gp120 in HIV-1 ADA infected in CD4-negative dog Cf2Th-CCR5 cells assessed as antagonism of viral entry by measuring inhibition of viral infection at 20 to 60 uM pretreated for 30 mins before viral infection and incubated for 48 hrs by luciferase assay; assay type: cell-based; conditions: dose 20-60 µM, time 48.5 hrs
Procedure, shortened: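 CD4-negative Cf2Th-CCR5 cells infected with a luciferase-expressing recombinant CD4-dependent HIV-1 ADA pseudovirus under escalating compound concentrations. Read-out is relative infectivity: infection with compound divided by infection without compound. Three independent experiments, each run in triplicate.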

Chain of Envelope glycoprotein gp160 (Human immunodeficiency virus 1) (Q6QLK5 1-814): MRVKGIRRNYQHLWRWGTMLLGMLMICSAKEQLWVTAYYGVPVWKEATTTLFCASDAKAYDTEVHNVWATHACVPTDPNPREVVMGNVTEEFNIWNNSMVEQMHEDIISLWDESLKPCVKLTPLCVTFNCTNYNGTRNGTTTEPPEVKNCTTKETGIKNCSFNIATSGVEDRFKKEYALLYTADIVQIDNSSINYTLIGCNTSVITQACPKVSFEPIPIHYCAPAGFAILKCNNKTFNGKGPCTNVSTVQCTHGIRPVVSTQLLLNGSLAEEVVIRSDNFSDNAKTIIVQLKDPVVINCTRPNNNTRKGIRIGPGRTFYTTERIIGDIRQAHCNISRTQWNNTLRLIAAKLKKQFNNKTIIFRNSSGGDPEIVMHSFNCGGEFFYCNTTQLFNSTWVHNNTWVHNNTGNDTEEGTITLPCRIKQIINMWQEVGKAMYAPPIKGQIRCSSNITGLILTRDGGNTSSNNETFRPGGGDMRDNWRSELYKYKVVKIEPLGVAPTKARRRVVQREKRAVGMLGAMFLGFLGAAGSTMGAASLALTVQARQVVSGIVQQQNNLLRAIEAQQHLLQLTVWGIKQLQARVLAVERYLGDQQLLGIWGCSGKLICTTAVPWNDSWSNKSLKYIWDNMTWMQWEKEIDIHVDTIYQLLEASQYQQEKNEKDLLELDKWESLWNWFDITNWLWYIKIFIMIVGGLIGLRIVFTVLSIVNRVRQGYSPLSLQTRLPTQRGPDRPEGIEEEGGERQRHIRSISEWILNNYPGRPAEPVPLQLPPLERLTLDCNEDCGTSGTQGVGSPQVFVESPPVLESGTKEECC

Structure (SMILES): NC[C@@H](NC(=O)CNCc1ccc(Cl)cc1)c1ncc(CO)s1
- IC50 [1]: > 23.4 µM
- CC50 at 72 h [2]: > 70 µM

Structure (SMILES): Cc1nc([C@@H](CN)NC(=O)c2cc3cc(Cl)ccc3[nH]2)sc1CO
- IC50 [1]: > 40 µM
- CC50 at 72 h [2]: 47 µM

Structure (SMILES): NC[C@H](NC(=O)c1ccc(OCC2CCCCC2)cc1)c1ncc(CO)s1
- IC50 [1]: > 15 µM
- CC50 at 72 h [2]: 26.5 µM

Structure (SMILES): NC[C@H](NC(=O)CNCc1ccc(Cl)cc1)c1ncc(CO)s1
- IC50 [1]: > 23.4 µM
- CC50 at 72 h [2]: > 70 µM

Structure (SMILES): NC[C@@H](NC(=O)c1ccc(NCC2CCCCC2)cc1)c1ncc(CO)s1
- IC50 [1]: > 15 µM
- CC50 at 72 h [2]: 56.5 µM

Structure (SMILES): NCCNC(=O)c1ccc(-c2ccc(Cl)c(F)c2)[nH]1
- IC50 [1]: 3.3 µM
- CC50 (TZM): 17.8 µM

Structure (SMILES): NC[C@H](NC(=O)c1ccc(-c2ccc(Cl)cc2)[nH]1)c1nccs1
- IC50 [1]: 1 µM
- IC50 [3]: 16.2 µM
- CC50 at 72 h [2]: 36.5 µM
- IC50 [4]: 18.9 µM
- CC50 at 72 h [5]: 59.1 µM

Structure (SMILES): NC[C@H](NC(=O)C(=O)NCc1ccc(Cl)c(F)c1)c1ncc(CO)s1
- IC50 [1]: > 15 µM
- CC50 at 72 h [2]: > 77.6 µM

Structure (SMILES): NC[C@@H](NC(=O)Cc1ccc(OCC2CCCCC2)cc1)c1ncc(CO)s1
- IC50 [1]: > 25 µM
- CC50 at 72 h [2]: 27.9 µM

Structure (SMILES): Cc1nc([C@H](CN)NC(=O)NC(=O)c2ccc(Cl)cc2)sc1CO
- IC50 [1]: > 54 µM
- CC50 at 72 h [2]: > 54 µM

Structure (SMILES): Cc1nc([C@@H](CN)NC(=O)NC(=O)c2ccc(Cl)cc2)sc1CO
- IC50 [1]: > 54 µM
- CC50 at 72 h [2]: > 54 µM

Structure (SMILES): CC1(C)CC(NC(=O)C(=O)Nc2ccc(Cl)cc2)CC(C)(C)N1
- IC50 [1]: 6.9 µM
- CC50 [6]: > 60 µM
- CC50 at 72 h [2]: 60 µM
- IC50 [4]: > 300 µM

Structure (SMILES): O=C(N[C@@H](CC1CCNCC1)c1nc(CO)cs1)c1ccc(-c2ccc(C(F)(F)F)cc2)[nH]1
- IC50 [1]: > 12.5 µM
- CC50 at 72 h [2]: > 40 µM

Structure (SMILES): NC[C@@H](NC(=O)c1ccc(OCC2CCCCC2)cc1)c1ncc(CO)s1
- IC50 [1]: > 15 µM
- CC50 at 72 h [2]: 28.2 µM

Structure (SMILES): O=C(NC1CCNCC1)c1ccc(-c2ccc(Cl)c(F)c2)[nH]1
- IC50 [1]: 4.9 µM
- CC50 at 72 h [2]: 9.7 µM

Structure (SMILES): NC[C@H](NC(=O)c1ccc(NCC2CCCCC2)cc1)c1ncc(CO)s1
- IC50 [1]: > 15 µM
- CC50 at 72 h [2]: 56.5 µM

Structure (SMILES): O=C(NC1(c2nc(CO)cs2)CCNCC1)c1ccc(-c2ccc(C(F)(F)F)cc2)[nH]1
- IC50 [1]: 5 µM
- IC50 [3]: 6.2 µM
- CC50 (TZM): 33.7 µM
- IC50 [4]: 1.7 µM
- CC50 ([5]; u87/cd4/ccr5, 72 h): 57.7 µM

Structure (SMILES): Cc1cc(-c2ccc(C(F)(F)F)cn2)[nH]c1C(=O)NC(CN)c1ncc(CO)s1 (stereo not given)
- CC50 [6]: > 47 µM
- inhibition [7]: Active

Structure (SMILES): NC[C@@H](NC(=O)C(=O)NCc1ccc(Cl)c(F)c1)c1ncc(CO)s1
- IC50 [1]: > 15 µM
- CC50 at 72 h [2]: > 77.6 µM

Structure (SMILES): O=C(N[C@H](CC1CCNCC1)c1nc(CO)cs1)c1ccc(-c2ccc(C(F)(F)F)cc2)[nH]1
- IC50 [1]: > 12.5 µM
- CC50 at 72 h [2]: > 40 µM

Structure (SMILES): NC[C@@H](NC(=O)c1ccc(C2CCCCC2)[nH]1)c1ncc(CO)s1
- IC50 [1]: > 17 µM
- CC50 at 72 h [2]: > 57 µM

Structure (SMILES): NC[C@H](NC(=O)c1ccc(C2CCCCC2)[nH]1)c1ncc(CO)s1
- IC50 [1]: > 17 µM
- CC50 at 72 h [2]: > 57 µM

Structure (SMILES): NC[C@@H](NC(=O)c1ccc(-c2ccc(Cl)cc2)[nH]1)c1nccs1
- IC50 [1]: 2.4 µM
- IC50 [3]: 12 µM
- CC50 at 72 h ([6]; CD4-negative Cf2Th-CCR5 cells): 24.7 µM
- CC50 at 72 h [2]: 38.9 µM
- IC50 [4]: 31 µM
- CC50 at 72 h [5]: 45.5 µM
- inhibition [7]: Active

Structure (SMILES): Cc1nc([C@@H](CN)NC(=O)c2cc3ccccc3[nH]2)sc1CO
- IC50 [1]: > 60 µM
- CC50 at 72 h [2]: > 60 µM

Structure (SMILES): Cc1nc([C@H](CN)NC(=O)c2cc3ccccc3[nH]2)sc1CO
- IC50 [1]: > 60 µM
- CC50 at 72 h [2]: > 60 µM

Structure (SMILES): Cc1nc([C@@H](CN)NC(=O)C(=O)Nc2ccc(Cl)cc2)sc1CO
- IC50 [1]: > 27 µM
- CC50 at 72 h [2]: > 54 µM

Structure (SMILES): Cc1nc([C@H](CCN)NC(=O)C(=O)Nc2ccc(Cl)cc2)sc1CO
- IC50 [1]: ≥ 14.7 µM
- CC50 at 72 h [2]: ≥ 38.3 µM

Structure (SMILES): NC[C@H](NC(=O)Cc1ccc(OCC2CCCCC2)cc1)c1ncc(CO)s1
- IC50 [1]: > 25 µM
- CC50 at 72 h [2]: 47.5 µM

Structure (SMILES): Cc1nc([C@H](CN)NC(=O)c2cc3cc(Cl)ccc3[nH]2)sc1CO
- IC50 [1]: 50 µM
- CC50 at 72 h [2]: > 55 µM

Structure (SMILES): Cc1nc([C@@H](CCN)NC(=O)C(=O)Nc2ccc(Cl)cc2)sc1CO
- IC50 [1]: 10.6 µM
- CC50 at 72 h [2]: ≥ 46.6 µM

Structure (SMILES): Cc1nc([C@H](CN)NC(=O)C(=O)Nc2ccc(Cl)cc2)sc1CO
- IC50 [1]: > 27 µM
- CC50 at 72 h [2]: > 54 µM
